Values after ≈ are worked out from the molar mass of the structure shown.
Key:
Type in all cases: functional
Staphylococcus aureus [1] = assay: Antibacterial activity against Staphylococcus aureus SG 511 after 24 hrs by micro-broth dilution method; settings: SG 511, 24 h
Summary of the method: (§1)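 Microbroth dilution per NCCLS guidelines. Bacteria grown overnight at 37 °C in Mueller–Hinton broth. Compound solution serially diluted twofold in MHB, then wells inoculated to a final 5×10⁵ CFU/mL. Incubated 24 h at 37 °C. MIC (µg/mL) read on an automatic plate reader as the lowest dilution allowing no visible growth.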

Staphylococcus aureus [2] = assay: Antibacterial activity against methicillin-resistant Staphylococcus aureus 994/93 after 24 hrs by micro-broth dilution method
Summary of the method: (§2)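 Broth microdilution per NCCLS in Mueller–Hinton broth. Overnight cultures grown at 37 °C. Compound serially diluted twofold, then wells inoculated to a final 5×10⁵ CFU/mL. Plates held at 37 °C for 24 h. MIC (µg/mL) read on an automatic plate reader as the lowest dilution with no visible growth.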

Micrococcus luteus = assay: Antibacterial activity against Micrococcus luteus ATCC 10240 after 24 hrs by microbroth dilution method; settings: ATCC 10240, 24 h; summary of the method: as §1
Enterococcus faecalis = assay: Antibacterial activity against Enterococcus faecalis 1528 after 24 hrs by micro-broth dilution method; summary of the method: as §1
[3] = test system: Mycolicibacterium smegmatis; assay: Antimicrobial activity against Mycobacterium smegmatis SG 987 after 24 hrs by micro-broth dilution method; summary of the method: as §1
Mycolicibacterium aurum = assay: Antimicrobial activity against Mycobacterium aurum SB 66 after 24 hrs by micro-broth dilution method; summary of the method: as §1
Mycolicibacterium vaccae = assay: Antimicrobial activity against Mycobacterium vaccae 10670 after 24 hrs by micro-broth dilution method; summary of the method: as §1
[4] = test system: Mycolicibacterium fortuitum; assay: Antimicrobial activity against Mycobacterium fortuitum Borstel after 24 hrs by microbroth dilution method; summary of the method: as §1
Staphylococcus aureus [5] = assay: Antibacterial activity against methicillin-resistant Staphylococcus aureus 134/94 after 24 hrs by microbroth dilution method; summary of the method: as §2
[6] = test system: Mycobacterium tuberculosis; assay: Antimicrobial activity against Mycobacterium tuberculosis My 331/88 after 14 days; settings: 336 h
[7] = test system: Mycobacterium tuberculosis; assay: Antimicrobial activity against Mycobacterium tuberculosis My 331/88 after 21 days; settings: 504 h
Mycobacterium avium [8] = assay: Antimicrobial activity against Mycobacterium avium My 330/88 after 14 days; settings: 336 h
Mycobacterium avium [9] = assay: Antimicrobial activity against Mycobacterium avium My 330/88 after 21 days; settings: 504 h
Mycobacterium kansasii [10] = assay: Antimicrobial activity against Mycobacterium kansasii My 235/80 after 7 days; settings: 168 h
Summary of the method: (§3)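 Run in Šula semisynthetic liquid medium containing bovine serum. Compounds added as DMSO solutions at final concentrations of […]. Each strain was also inoculated onto Löwenstein–Jensen medium to control inoculum sterility and growth.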

Mycobacterium kansasii [11] = assay: Antimicrobial activity against Mycobacterium kansasii My 235/80 after 14 days; settings: 336 h; summary of the method: as §3
Mycobacterium kansasii [12] = assay: Antimicrobial activity against Mycobacterium kansasii My 235/80 after 21 days; settings: 504 h; summary of the method: as §3
Mycobacterium kansasii [13] = assay: Antimicrobial activity against Mycobacterium kansasii My 6509/96 after 7 days; settings: 168 h; summary of the method: as §3
Mycobacterium kansasii [14] = assay: Antimicrobial activity against Mycobacterium kansasii My 6509/96 after 14 days; settings: 336 h; summary of the method: as §3
Mycobacterium kansasii [15] = assay: Antimicrobial activity against Mycobacterium kansasii My 6509/96 after 21 days; settings: 504 h; summary of the method: as §3
L929 = assay: Antiproliferative activity against mouse L929 cells after 72 hrs; settings: L929, 72 h
Summary of the method: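 About 10,000 adherent cells per well in RPMI 1640 with 10% heat-inactivated FBS and penicillin/streptomycin, without HEPES. Exposed to 10 concentrations for 72 h at 37 °C in humidified 5% CO₂. Monolayers fixed with glutaraldehyde, stained 15 min with 0.05% methylene blue, and eluted with 0.33 N HCl; OD read at 630 nm. GI50 derived from dose–response curves relative to control.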

K562 = assay: Antiproliferative activity against human K562 cells after 72 hrs; settings: K562, 72 h
Summary of the method: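 About 10,000 suspension cells per well in RPMI 1640 with 10% heat-inactivated FBS and penicillin/streptomycin, without HEPES. Exposed to 10 concentrations for 72 h at 37 °C in humidified 5% CO₂. Wells diluted 1:50 in CASYTON and counted electronically, each result the mean of three successive counts. GI50 is where the concentration–response curve crosses 50% of control cell count.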

HeLa = assay: Cytotoxicity against human HeLa cells after 72 hrs
Summary of the method: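 About 10,000 cells per well in RPMI 1640 were preincubated 48 h without compound. The 10 test concentrations were then applied onto the monolayers and incubated 72 h at 37 °C in humidified 5% CO₂. Monolayers fixed with glutaraldehyde, stained with 0.05% methylene blue, and eluted with 0.33 N HCl; optical density measured at 630 nm.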

Row | SMILES | MIC (Staphylococcus aureus [1]) | MIC (Staphylococcus aureus [2]) | MIC (Micrococcus luteus) | MIC (Enterococcus faecalis) | MIC [3] | MIC (Mycolicibacterium aurum) | MIC (Mycolicibacterium vaccae) | MIC [4] | also measured
1 | O=C(O)c1cn(C2CC2)c2cc(N3CCNCC3)c(F)cc2c1=O [CIPROFLOXACIN] | 0.2 µg/mL (≈ 0.604 µM) | > 100 µg/mL | 12.5 µg/mL (≈ 37.7 µM) | 0.8 µg/mL (≈ 2.41 µM) | 0.78 µg/mL (≈ 2.35 µM) | 0.1 µg/mL (≈ 0.302 µM) | 0.78 µg/mL (≈ 2.35 µM) | 0.4 µg/mL (≈ 1.21 µM) | –
2 | Cc1ccc(CSc2ccncc2)cc1 | 50 µg/mL (≈ 232 µM) | 100 µg/mL (≈ 464 µM) | 100 µg/mL (≈ 464 µM) | 100 µg/mL (≈ 464 µM) | 50 µg/mL (≈ 232 µM) | 25 µg/mL (≈ 116 µM) | 25 µg/mL (≈ 116 µM) | 12.5 µg/mL (≈ 58.1 µM) | MIC (Staphylococcus aureus [5]): 100 µg/mL (≈ 464 µM); MIC [6]: 62.5 µM (≈ 13.5 µg/mL); MIC [7]: 62.5 µM (≈ 13.5 µg/mL); MIC (Mycobacterium avium [8]): 62.5 µM (≈ 13.5 µg/mL); MIC (Mycobacterium avium [9]): 125 µM (≈ 26.9 µg/mL); MIC (Mycobacterium kansasii [10]): 32 µM (≈ 6.89 µg/mL); MIC (Mycobacterium kansasii [11]): 62.5 µM (≈ 13.5 µg/mL); MIC (Mycobacterium kansasii [12]): 125 µM (≈ 26.9 µg/mL); MIC (Mycobacterium kansasii [13]): 32 µM (≈ 6.89 µg/mL); MIC (Mycobacterium kansasii [14]): 62.5 µM (≈ 13.5 µg/mL); MIC (Mycobacterium kansasii [15]): 125 µM (≈ 26.9 µg/mL); GI50 (L929): 24.3 µg/mL (≈ 113 µM); GI50 (K562): 37.5 µg/mL (≈ 174 µM); CC10 (HeLa): 13.3 µg/mL (≈ 61.8 µM); CC50 (HeLa; Homo sapiens, HeLa, 72 h): 21.4 µg/mL (≈ 99.4 µM)
